Results as given in PubChem BioAssay.
“And” between values parts separate entries of the source, which are not always exact repeats. Equal entries are not always repeated. More than one record can exist for a structure, and the calls need not agree. The source made the active and inactive calls.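 Rule for the calls, unless noted: active = inhibition at or above 50% relative to wild type and mutant plate controls; inactive = inhibition below 50%.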

experiment: inhibitors of larval lipid processing in zebrafish, primary screen, whole organism, PED6 fluorescence, gall bladder and intestine (AID 686;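 active = a full or partial loss of lipid-probe fluorescence in the fish gall bladder, intestine or both, judged by eye; inactive = no fluorescence loss, or compound toxic to the fish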;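 note: larvae 5 to 7 days old with five fish per well; signal comes from phospholipase A2 cleavage of quenched PED6 carried via bile; overnight exposure to compound and PED6 before scoring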); conditions: Zebrafish larvae PED6 lipid processing, fluorescence scoring; screened at 20 µM (by protocol)
Procedure, shortened: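 Doses: 20 µM single dose. Test system: live zebrafish larvae aged 5-7 days, whole organism. Quantity: five larvae per well. Measured by: By-eye fluorescence microscopy. Reagent: ingested quenched lipid PED6 at 100 nM. Read-out: visual per-well fluorescence inhibition score. Times: overnight exposure of larvae to compound plus PED6.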

SMILES	outcome
O=C(O)c1cc(O)c2c(c1)C(=O)c1cccc(O)c1C2=O	inactive
CCCCC(=O)Nc1c(O)c2ccccc2[nH]c1=O	inactive
Cc1cc(C)n(CC(=O)n2c3c(c4ccccc42)CCCC3)n1	inactive
CCC(NC(C)C)C(O)c1ccc(O)c(O)c1 (stereo not drawn)	inactive
COc1ccc(C2CNC(=O)C2)cc1OC1CCCC1 (stereo not drawn)	inactive
Cn1cnc2c1c(=O)[nH]c(=O)n2C	inactive
N=c1nc(N2CCCCC2)cc(N)n1O	inactive
CCCCCC(=O)N1CC2(C)CN(C(=O)CCCCC)CC(C)(C1)C2=O	inactive
O=C(O)Cc1ccc(-c2ccccc2)cc1	inactive
CCSc1nc(N)c(C#N)c(-c2ccccc2Cl)c1C#N	inactive
O=C(OCC#CCSc1nnc(-c2ccccc2)o1)c1cccs1	inactive
Nc1nc(F)nc2c1ncn2[C@@H]1O[C@H](CO)[C@@H](O)[C@@H]1O	inactive
Cc1nc2sccn2c(=O)c1CCN1CCC(=C(c2ccc(F)cc2)c2ccc(F)cc2)CC1	inactive; toxic
OCCNC1=NCCN1	inactive
CCC[C@@H]1C[C@@H](C(=O)N[C@H]([C@@H](C)O)[C@H]2O[C@H](SC)[C@H](O)[C@@H](O)C2O)N(C)C1 (stereo partly drawn)	inactive
CCOC(=O)C1=C[C@]2(CC)CCCN3CCc4c(n1c1ccccc41)[C@@H]32	inactive
NS(=O)(=O)c1cc2c(cc1Cl)NC(CSCc1ccccc1)=NS2(=O)=O	inactive
Nc1ccc(S(=O)(=O)Nc2ccccn2)cc1	inactive
CC(=O)Oc1cccc2c1C(=O)c1c(OC(C)=O)cc(C(=O)O)cc1C2=O	inactive
OCC(O)CN1CCN(c2ccccc2)CC1 (stereo not drawn)	inactive

SMILES	outcome
O=C(NC1(C(F)(F)F)C(=O)Nc2c1c(=O)[nH]c(=O)n2Cc1ccco1)C1CCCCC1 (stereo not drawn)	inactive
CCN(CC)CC#CCOC(=O)C(O)(c1ccccc1)C1CCCCC1 (stereo not drawn)	inactive
CN1[C@@H](CC(=O)c2ccccc2)CCC[C@H]1C[C@H](O)c1ccccc1	inactive
O=C(O)c1ccccc1Nc1cccc(C(F)(F)F)c1	inactive
O=[N+]([O-])c1cccc2cn[nH]c12	inactive
COc1cccc(-c2nnc3sc(C4CCCCC4)nn23)c1	inactive
CNCCCC1c2ccccc2C=Cc2ccccc21	inactive
CC(C)(C)NCC(O)COc1cccc2c1C[C@H](O)[C@H](O)C2 (stereo partly drawn)	inactive
CCOC(=O)CSC1=C(C#N)C(=O)NC(c2ccc(OC)c(OC)c2)S1 (stereo not drawn)	inactive
COc1ccc2nc(S(=O)Cc3ncc(C)c(OC)c3C)[nH]c2c1 (stereo not drawn)	inactive
Cc1cc(C)c(C#N)c(SCc2[nH]nc3c2C(c2ccccc2)C(C#N)=C(N)O3)n1 (stereo not drawn)	inactive
O/N=C/c1ccc(OCC(O)COc2ccc(/C=N/O)cc2)cc1	inactive
CC(C)(C)OC(=O)N1CC=C2C(C#N)=C(N)C(C#N)(C#N)[C@H](c3cccnc3)[C@H]2C1	inactive
Oc1c(I)cc(I)c2cccnc12	inactive
CCCCOc1ccc(C(=O)CCN2CCCCC2)cc1	inactive
CN(C)c1nc(OCCOC(=O)Nc2ccc(Cl)cc2Cl)nc(N(C)C)n1	inactive
CCOC(=O)c1c(C)n(C)c2ccc(OC)c(NC(=O)CCN3CCSCC3)c12	inactive
CC(C)(C)n1cnc2cc(NS(=O)(=O)c3ccc(Br)cc3)ccc21	inactive
Cn1c([N+](=O)[O-])cnc1COC(N)=O	inactive

experiment: loss of swimming-algae plug formation – whole organism, Chlamydomonas reinhardtii, WT vs cilia-less mutant, absorbance, 96-well, primary screen (AID 463189); conditions: Chlamydomonas reinhardtii gravitaxis, OD600 absorbance, 2 days; at 10 µM; stronger effect = higher value;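 note: 0% = wild type cc124 cells in DMSO and 100% = ciliumless bld1 mutant cells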

SMILES	inhibition
O=C(O)c1cc(O)c2c(c1)C(=O)c1cccc(O)c1C2=O	2.72% (inactive)
CCCCC(=O)Nc1c(O)c2ccccc2[nH]c1=O	-4.89% (inactive)
Cc1cc(C)n(CC(=O)n2c3c(c4ccccc42)CCCC3)n1	-0.753% (inactive)
CCC(NC(C)C)C(O)c1ccc(O)c(O)c1 (stereo not drawn)	14.5% (inactive) and 0.657% (inactive)
COc1ccc(C2CNC(=O)C2)cc1OC1CCCC1 (stereo not drawn)	0.165% (inactive) and 12.7% (inactive)
Cn1cnc2c1c(=O)[nH]c(=O)n2C	8.14% (inactive) and 20.9% (inactive)
N=c1nc(N2CCCCC2)cc(N)n1O	1.56% (inactive) and -3.08% (inactive)
CCCCCC(=O)N1CC2(C)CN(C(=O)CCCCC)CC(C)(C1)C2=O	24% (inactive)
O=C(O)Cc1ccc(-c2ccccc2)cc1	-15% (inactive)
CCSc1nc(N)c(C#N)c(-c2ccccc2Cl)c1C#N	-6.34% (inactive)
O=C(OCC#CCSc1nnc(-c2ccccc2)o1)c1cccs1	-3.45% (inactive)
Nc1nc(F)nc2c1ncn2[C@@H]1O[C@H](CO)[C@@H](O)[C@@H]1O	-8.17% (inactive)
Cc1nc2sccn2c(=O)c1CCN1CCC(=C(c2ccc(F)cc2)c2ccc(F)cc2)CC1	29.2% (inactive) and 168% (active)
OCCNC1=NCCN1	-5.29% (inactive)
CCC[C@@H]1C[C@@H](C(=O)N[C@H]([C@@H](C)O)[C@H]2O[C@H](SC)[C@H](O)[C@@H](O)C2O)N(C)C1 (stereo partly drawn)	35.8% (inactive)
CCOC(=O)C1=C[C@]2(CC)CCCN3CCc4c(n1c1ccccc41)[C@@H]32	5.61% (inactive) and -6.65% (inactive)
NS(=O)(=O)c1cc2c(cc1Cl)NC(CSCc1ccccc1)=NS2(=O)=O	2.85% (inactive)
Nc1ccc(S(=O)(=O)Nc2ccccn2)cc1	4.41% (inactive)
CC(=O)Oc1cccc2c1C(=O)c1c(OC(C)=O)cc(C(=O)O)cc1C2=O	-7.39% (inactive)
OCC(O)CN1CCN(c2ccccc2)CC1 (stereo not drawn)	19.7% (inactive)

SMILES	inhibition
O=C(NC1(C(F)(F)F)C(=O)Nc2c1c(=O)[nH]c(=O)n2Cc1ccco1)C1CCCCC1 (stereo not drawn)	30.9% (inactive)
CCN(CC)CC#CCOC(=O)C(O)(c1ccccc1)C1CCCCC1 (stereo not drawn)	6.66% (inactive) and 16.9% (inactive)
CN1[C@@H](CC(=O)c2ccccc2)CCC[C@H]1C[C@H](O)c1ccccc1	1.79% (inactive) and -5.55% (inactive)
O=C(O)c1ccccc1Nc1cccc(C(F)(F)F)c1	-7.16% (inactive)
O=[N+]([O-])c1cccc2cn[nH]c12	4.7% (inactive) and 1.19% (inactive)
COc1cccc(-c2nnc3sc(C4CCCCC4)nn23)c1	112% (active)
CNCCCC1c2ccccc2C=Cc2ccccc21	7.66% (inactive) and 11.9% (inactive)
CC(C)(C)NCC(O)COc1cccc2c1C[C@H](O)[C@H](O)C2 (stereo partly drawn)	18.1% (inactive)
CCOC(=O)CSC1=C(C#N)C(=O)NC(c2ccc(OC)c(OC)c2)S1 (stereo not drawn)	-1.59% (inactive)
COc1ccc2nc(S(=O)Cc3ncc(C)c(OC)c3C)[nH]c2c1 (stereo not drawn)	27% (inactive)
Cc1cc(C)c(C#N)c(SCc2[nH]nc3c2C(c2ccccc2)C(C#N)=C(N)O3)n1 (stereo not drawn)	31.6% (inactive)
O/N=C/c1ccc(OCC(O)COc2ccc(/C=N/O)cc2)cc1	13.7% (inactive)
CC(C)(C)OC(=O)N1CC=C2C(C#N)=C(N)C(C#N)(C#N)[C@H](c3cccnc3)[C@H]2C1	2.34% (inactive)
Oc1c(I)cc(I)c2cccnc12	2.25% (inactive)
CCCCOc1ccc(C(=O)CCN2CCCCC2)cc1	61.3% (active)
CN(C)c1nc(OCCOC(=O)Nc2ccc(Cl)cc2Cl)nc(N(C)C)n1	-0.1% (inactive)
CCOC(=O)c1c(C)n(C)c2ccc(OC)c(NC(=O)CCN3CCSCC3)c12	4.14% (inactive)
CC(C)(C)n1cnc2cc(NS(=O)(=O)c3ccc(Br)cc3)ccc21	-15% (inactive)
Cn1c([N+](=O)[O-])cnc1COC(N)=O	15.2% (inactive)
